One experiment deals with SW780. The experiment in a line: Antiproliferative activity against human FGFR3-amplified SW780 cells after 5 days by SRB assay. Particulars: SW780, 120 h. Background: Sulforhodamine B stains cellular protein and so reports cell mass.
Experiment [1] in a line: Antiproliferative activity against human FGFR2-amplified SUM52 cells after 5 days by SRB assay. Particulars: SUM52, 120 h.
Another experiment concerns NCI-H520. The experiment is described as follows: Antiproliferative activity against human FGFR1-amplified NCI-H520 cells after 7 days by SRB assay. As to conditions: NCI-H520, 168 h.
The target in experiment [2] is Fibroblast growth factor receptor 3 (Homo sapiens, UniProt P22607). The experiment is described as follows: Inhibition of human recombinant His-tagged FGFR3 cytoplasmic domain (399 to 806 residues) expressed in baculovirus using Tyr-4 peptide after 1 hr by FRET-based Z'-Lyte assay.
Chain of Fibroblast growth factor receptor 3 (P22607 whole entry, the tested form may be a part): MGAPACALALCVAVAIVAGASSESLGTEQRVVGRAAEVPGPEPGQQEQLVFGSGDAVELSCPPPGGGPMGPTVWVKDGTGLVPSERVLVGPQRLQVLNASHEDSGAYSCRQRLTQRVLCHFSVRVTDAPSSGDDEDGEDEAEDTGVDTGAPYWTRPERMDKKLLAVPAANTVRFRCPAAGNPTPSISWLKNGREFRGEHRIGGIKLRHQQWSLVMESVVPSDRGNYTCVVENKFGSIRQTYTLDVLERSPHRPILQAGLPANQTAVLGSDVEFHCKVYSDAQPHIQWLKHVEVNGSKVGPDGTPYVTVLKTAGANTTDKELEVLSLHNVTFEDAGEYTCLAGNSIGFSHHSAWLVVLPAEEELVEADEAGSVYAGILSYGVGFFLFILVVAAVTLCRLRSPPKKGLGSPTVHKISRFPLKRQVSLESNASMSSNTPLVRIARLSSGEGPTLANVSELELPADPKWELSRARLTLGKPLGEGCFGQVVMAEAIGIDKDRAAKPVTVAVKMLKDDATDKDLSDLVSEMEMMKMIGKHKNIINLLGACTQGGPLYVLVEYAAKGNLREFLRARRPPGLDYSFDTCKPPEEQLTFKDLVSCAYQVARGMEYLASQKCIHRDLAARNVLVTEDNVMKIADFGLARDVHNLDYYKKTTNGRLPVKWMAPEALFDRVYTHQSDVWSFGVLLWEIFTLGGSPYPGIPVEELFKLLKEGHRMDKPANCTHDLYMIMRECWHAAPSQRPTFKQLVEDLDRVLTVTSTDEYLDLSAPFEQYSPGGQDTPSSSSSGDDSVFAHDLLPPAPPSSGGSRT
Experiment [3] deals with Fibroblast growth factor receptor 4 (Homo sapiens, UniProt P22455). The experiment in a line: Inhibition of human recombinant His-tagged FGFR4 cytoplasmic domain ([…] residues) expressed in baculovirus using Tyr-4 peptide after 1 hr by FRET-based Z'-Lyte assay.
Chain of Fibroblast growth factor receptor 4 (P22455 whole entry, the tested form may be a part): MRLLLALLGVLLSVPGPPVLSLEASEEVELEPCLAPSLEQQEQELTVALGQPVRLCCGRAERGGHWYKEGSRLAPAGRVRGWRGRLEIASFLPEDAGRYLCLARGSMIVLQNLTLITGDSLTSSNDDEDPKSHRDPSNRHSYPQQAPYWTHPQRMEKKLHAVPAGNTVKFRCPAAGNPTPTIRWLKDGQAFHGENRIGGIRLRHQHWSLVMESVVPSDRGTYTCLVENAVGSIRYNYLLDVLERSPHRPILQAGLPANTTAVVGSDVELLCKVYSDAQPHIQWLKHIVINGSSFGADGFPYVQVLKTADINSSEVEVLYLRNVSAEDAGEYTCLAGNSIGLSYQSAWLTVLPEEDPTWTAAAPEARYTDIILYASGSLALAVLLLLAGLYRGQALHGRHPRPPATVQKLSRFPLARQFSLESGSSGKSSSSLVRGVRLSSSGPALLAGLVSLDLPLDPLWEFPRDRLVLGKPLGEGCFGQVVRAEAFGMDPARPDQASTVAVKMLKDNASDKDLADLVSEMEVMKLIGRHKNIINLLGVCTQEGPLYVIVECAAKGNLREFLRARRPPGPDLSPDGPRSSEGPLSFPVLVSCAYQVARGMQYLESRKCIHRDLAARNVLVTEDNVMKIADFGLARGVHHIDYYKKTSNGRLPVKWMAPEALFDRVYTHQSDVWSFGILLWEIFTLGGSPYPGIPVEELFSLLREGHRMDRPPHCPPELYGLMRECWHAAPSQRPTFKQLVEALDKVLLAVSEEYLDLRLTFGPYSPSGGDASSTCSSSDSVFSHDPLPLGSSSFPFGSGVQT
The subject of the next experiment is L02. The experiment in a line: Cytotoxicity against human HL7702 cells assessed as cell viability after 72 hrs by CCK-8 assay. Type of experiment: cell-based. As to conditions: L02, 72 h. A digest of the protocol: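 Log-phase HL7702 cells were plated at ~3000 cells/well and treated 24 h later with compound or vehicle for 72 h. CCK-8 was added for 3 h and OD450 minus OD650 measured. Viability = (As−Ac)/(Ab−Ac)×100, with Ac a cell-free blank and Ab the vehicle control.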

The next experiment concerns NCI-H661. The experiment in a line: Antiproliferative activity against human NCI-H661 cells after 5 days by SRB assay. As to conditions: NCI-H661, 120 h. Type of experiment: functional, cell-based. A digest of the protocol:
(§1)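 Grown in α-MEM + 5% FBS at 37 °C, 5% CO2. Seeding per well: 3000 (H661), 1000 (PC9), 400 (H460, H1299), attached overnight. Cells were dosed with a 3-fold serial dilution from DMSO stocks for 5 days. Then cold TCA fixation, 0.4% SRB staining, solubilisation in 10 mM Tris pH 10.5, absorbance at 490 nm. IC50 was derived from the curves.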

Another experiment concerns NCI-H1299. The experiment in a line: Antiproliferative activity against human NCI-H1299 cells after 5 days by SRB assay. Type of experiment: functional, cell-based. Particulars: NCI-H1299, 120 h. A digest of the protocol: as §1
Another experiment deals with PC-9. The experiment in a line: Antiproliferative activity against human PC9 cells after 5 days by SRB assay. Particulars: PC-9, 120 h. Type of experiment: functional, cell-based. A digest of the protocol:
as §1

The next experiment relates to NCI-H460. The experiment is described as follows: Antiproliferative activity against human NCI-H460 cells after 5 days by SRB assay. Type of experiment: functional, cell-based. Particulars: NCI-H460, 120 h. A digest of the protocol: as §1

We go through 14 compounds from ChEMBL document CHEMBL4043093, “2-Oxo-3, 4-dihydropyrimido[4, 5-d]pyrimidinyl derivatives as new irreversible pan fibroblast growth factor receptor (FGFR) inhibitors” (Eur J Med Chem, 2017).

The structures appear in SMILES notation.

One may read the IC50 as the concentration that inhibits the measured activity by half. Take `COc1cc(OC)c(Cl)c(N2Cc3cnc(NC4CCCCC4)nc3N(C3CCN(C(=O)/C=C/CN(C)C)CC3)C2=O)c1Cl`: the IC50 was 14.5 nM with SW780, 0.84 nM in experiment [1] and 13.6 nM with NCI-H520.

As to `COc1cc(OC)c(Cl)c(N2Cc3cnc(NC4CCOC4)nc3N(C3CCN(C(=O)/C=C/CN(C)C)CC3)C2=O)c1Cl` (stereo not drawn), the IC50 in the experiment with SW780 was 32 nM; in [1] it was 4 nM; in the experiment on NCI-H520, 70 nM.

In the case of `COc1cccc(Nc2ncc3c(n2)N(C2CCN(C(=O)/C=C/CN(C)C)CC2)C(=O)N(c2c(Cl)c(OC)cc(OC)c2Cl)C3)c1`, the IC50 with SW780 was found to be 5.4 nM; in experiment [1], 1 nM; with NCI-H520, 19.3 nM.

`COc1cc(OC)c(Cl)c(N2Cc3cnc(NC(C)C)nc3N(C3CCN(C(=O)/C=C/CN(C)C)CC3)C2=O)c1Cl`: the IC50 with SW780 turned out to be 12.3 nM; in [1] it was 0.65 nM; in the experiment on NCI-H520, 4.91 nM.

For `COc1ccccc1Nc1ncc2c(n1)N(C1CCN(C(=O)/C=C/CN(C)C)CC1)C(=O)N(c1c(Cl)c(OC)cc(OC)c1Cl)C2`, the IC50 is 27.5 nM in the experiment with SW780, 3.3 nM in experiment [1] and 39.8 nM with NCI-H520.

Consider `COc1cc(OC)c(Cl)c(N2Cc3cnc(Nc4cccc(C)c4)nc3N(C3CCN(C(=O)/C=C/CN(C)C)CC3)C2=O)c1Cl`, for which the figures for the IC50 (in the experiment on SW780; in experiment [1]; with NCI-H520) were 15.1 nM, 1.1 nM and 5.3 nM, respectively.

As for `CNc1ncc2c(n1)N(C1CCN(C(=O)/C=C/CN(C)C)CC1)C(=O)N(c1c(Cl)c(OC)cc(OC)c1Cl)C2`, the IC50 in the experiment on SW780 came out at 5.2 nM; in [1], 2 nM; in the experiment with NCI-H520 it was 56.2 nM.

For `CCN(CC)CCCCNc1ncc2cc(-c3cc(OC)cc(OC)c3)c(NC(=O)NC(C)(C)C)nc2n1` [PD-173074], the IC50 in the experiment on SW780 came out at 84.3 nM; in [1], 12.3 nM.

For `COc1cc(OC)c(Cl)c(N2Cc3cnc(N(C)C)nc3N(C3CCN(C(=O)/C=C/CN(C)C)CC3)C2=O)c1Cl`, the IC50 with SW780 was 570 nM; in experiment [2], above 1000 nM; in [1], 224 nM; in the experiment on NCI-H520, 2420 nM; in experiment [3], above 1000 nM.

Turning to `COc1cc(OC)c(Cl)c(N2Cc3cnc(Nc4ccccc4)nc3N(C3CCN(C(=O)/C=C/CN(C)C)CC3)C2=O)c1Cl`, the IC50 with SW780 was 9.73 nM; in the experiment on L02, 1890 nM; in [1] it was 0.65 nM; in the experiment with NCI-H661, 2750 nM; with NCI-H520 it was 4.14 nM; with NCI-H1299, 2480 nM. The results for the IC50 with PC-9 and in the experiment on NCI-H460 were 1260 nM and 1400 nM, respectively.

Take `C=CC(=O)Nc1cccc(CN2C(=O)N(c3c(Cl)c(OC)cc(OC)c3Cl)Cc3cnc(NCCCCN(CC)CC)nc32)c1`: the results for the IC50 (in the experiment with SW780; in experiment [1]; in the experiment with NCI-H520) were 277 nM, 2.9 nM and 121 nM, respectively.

Consider `COc1cc(OC)c(Cl)c(N2Cc3cnc(Nc4cccc(F)c4)nc3N(C3CCN(C(=O)/C=C/CN(C)C)CC3)C2=O)c1Cl`, for which the IC50 is 9 nM with SW780, 1.1 nM in experiment [1] and 6.5 nM in the experiment with NCI-H520.

As for `COc1cc(OC)c(Cl)c(N2Cc3cnc(NC4CCOCC4)nc3N(C3CCN(C(=O)/C=C/CN(C)C)CC3)C2=O)c1Cl`, the IC50 was 3.34 nM in the experiment on SW780, 0.57 nM in experiment [1] and 7.82 nM with NCI-H520.

Consider `COc1ccc(Nc2ncc3c(n2)N(C2CCN(C(=O)/C=C/CN(C)C)CC2)C(=O)N(c2c(Cl)c(OC)cc(OC)c2Cl)C3)cc1`, for which the IC50 in the experiment with SW780 worked out at 0.3 nM; in [1] it was 0.8 nM; with NCI-H520, 3 nM.
